From the RNAGym collection of RNA variant scans (doi:10.1002/anie.201605470)

B1: Osa-1-4 twister ribozyme (parent)
chain: CCGCCUAACACUGCCAAUGCCGGUCCCAAGCCCGGAUAAAAGUGGAGGGGGCGG

Variants of: B1
Assay: self-cleavage, relative activity (ratio to wild type); higher = more cleavage; co-transcriptional
Summary of the method: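 A DNA template encoding a 54-nucleotide twister ribozyme from Oryza sativa was made so that each of the 48 positions downstream of the cleavage site carried 97 % wild-type base and 1 % of each other base. Transcription in vitro ran for 2 h at 37 °C, during which the ribozyme could cleave itself. Reverse transcription used a template-switching oligonucleotide, and the products were PCR-amplified and deep-sequenced. Each read was scored as cleaved or uncleaved by whether upstream sequence was present, and relative activity is the fraction cleaved normalised to wild type.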

First: C31A U24C
Second: C31U G54A
The self-cleavage of the first is lower: 0.02 for the first, 0.32 for the second.

First: C31U G54C
Second: C31U G54U
The self-cleavage of the first is lower: 0.27 for the first, 0.5 for the second.

Compared with C31A C32G, C31A C32A is higher in self-cleavage: 0.02 for the first, 0.04 for the second.

Going from C31A C32U to C31G G35A, the self-cleavage rises from 0.01 to 0.15.

Going from C31G G35U to C31G G35C, the self-cleavage falls from 0.12 to 0.04.

Compared with C31U G22U, C31U G22A is higher in self-cleavage: 0.3 for the first, 0.52 for the second.

First: C31U G22C
Second: C31A U18C
The self-cleavage of the first is higher: 0.07 for the first, 0.04 for the second.

Going from C31A U18G to C31A U18A, the self-cleavage falls from 0.05 to 0.04.

C32A G13U and C32A G13A are the same in self-cleavage: 0.01 for the first, 0.01 for the second.

Compared with C32A G13C, C31G U18C is higher in self-cleavage: 0.01 for the first, 0.13 for the second.

Compared with C31G U18A, C31G U18G is higher in self-cleavage: 0.1 for the first, 0.15 for the second.

Going from C31U G53U to C31U G53C, the self-cleavage falls from 0.08 to 0.05.

Compared with C31U G53A, C31U U18G is higher in self-cleavage: 0.19 for the first, 0.82 for the second.

Going from C31U U18C to C31U U18A, the self-cleavage rises from 0.87 to 0.9.

Going from C32A G23A to C32A G23U, the self-cleavage rises from 0.17 to 0.48.

Going from C32A G23C to C31G C33U, the self-cleavage rises from 0.03 to 0.06.

Compared with C31G C33G, C31G C33A is higher in self-cleavage: 0.03 for the first, 0.04 for the second.

First: C32A
Second: C31U C9A
The self-cleavage of the first is higher: 0.15 for the first, 0.11 for the second.

Compared with C31U C9G, C31U C9U is higher in self-cleavage: 0.16 for the first, 0.32 for the second.

Compared with C31G C52U, C31G C52G is higher in self-cleavage: 0.12 for the first, 0.15 for the second.

First: C31G C52A
Second: C32A C52U
The self-cleavage of the first is lower: 0.1 for the first, 0.18 for the second.

C32A C52A and C32A C52G are the same in self-cleavage: 0.1 for the first, 0.1 for the second.

Compared with C31G G51C, C31G G51A is higher in self-cleavage: 0.04 for the first, 0.08 for the second.

Compared with C31G G51U, C31A G45C is lower in self-cleavage: 0.05 for the first, 0.01 for the second.

C31A G45A and C31A G45U are the same in self-cleavage: 0.02 for the first, 0.02 for the second.

C31U G47U and C31U G47A are the same in self-cleavage: 0.05 for the first, 0.05 for the second.

Going from C31U G47C to C31G C32A, the self-cleavage falls from 0.03 to 0.02.

First: C31G C32G
Second: C31G C32U
The self-cleavage of the first is higher: 0.1 for the first, 0.04 for the second.

Compared with C31G G13U, C31G G13A is higher in self-cleavage: 0.04 for the first, 0.06 for the second.

Going from C31G G13C to C32A G47U, the self-cleavage falls from 0.06 to 0.04.

Compared with C32A G47A, C32A G47C is lower in self-cleavage: 0.04 for the first, 0.03 for the second.

Compared with C31U U37C, C31U U37G is higher in self-cleavage: 0.94 for the first, 1 for the second.

First: C31U U37A
Second: C31U G51U
The self-cleavage of the first is higher: 0.84 for the first, 0.13 for the second.

Going from C31U G51C to C31U G51A, the self-cleavage rises from 0.06 to 0.29.

Going from C31G G34C to C31G G34A, the self-cleavage rises from 0.1 to 0.11.

Going from C31G G34U to G30U G53U, the self-cleavage falls from 0.08 to 0.04.

First: G30U G53A
Second: G30U G53C
The self-cleavage of the first is higher: 0.04 for the first, 0.03 for the second.

Compared with C31A G13A, C31A G13U is higher in self-cleavage: 0.01 for the first, 0.02 for the second.

First: C31A G13C
Second: C31U G42C
The self-cleavage of the first is lower: 0.01 for the first, 0.07 for the second.

Compared with C31U G42U, C31U G42A is higher in self-cleavage: 0.03 for the first, 0.09 for the second.

Compared with C31A U43A, C31A U43G is higher in self-cleavage: 0.03 for the first, 0.04 for the second.

Compared with C31A U43C, C31U C52G is higher in self-cleavage: 0.03 for the first, 0.75 for the second.
